In ChEMBL document CHEMBL1926645, “Synthesis and biological evaluation of (4H-1,2,4-triazol-4-yl)isoquinoline derivatives as selective glycine transporter 1 inhibitors” (Bioorg Med Chem, 2012):
pIC50: −log10 of the molar value. ≈ marks a conversion by molar mass, not a printed value.

How the values were obtained:
[1] = target: T1, Sodium- and chloride-dependent glycine transporter 1 (Rattus norvegicus, UniProt P28572); assay: Displacement of [3H]glycine from rat GlyT1 expressed in rat C6 cells after 30 mins by scintillation counting; type: cell-based
T1 sequence (P28572 whole entry): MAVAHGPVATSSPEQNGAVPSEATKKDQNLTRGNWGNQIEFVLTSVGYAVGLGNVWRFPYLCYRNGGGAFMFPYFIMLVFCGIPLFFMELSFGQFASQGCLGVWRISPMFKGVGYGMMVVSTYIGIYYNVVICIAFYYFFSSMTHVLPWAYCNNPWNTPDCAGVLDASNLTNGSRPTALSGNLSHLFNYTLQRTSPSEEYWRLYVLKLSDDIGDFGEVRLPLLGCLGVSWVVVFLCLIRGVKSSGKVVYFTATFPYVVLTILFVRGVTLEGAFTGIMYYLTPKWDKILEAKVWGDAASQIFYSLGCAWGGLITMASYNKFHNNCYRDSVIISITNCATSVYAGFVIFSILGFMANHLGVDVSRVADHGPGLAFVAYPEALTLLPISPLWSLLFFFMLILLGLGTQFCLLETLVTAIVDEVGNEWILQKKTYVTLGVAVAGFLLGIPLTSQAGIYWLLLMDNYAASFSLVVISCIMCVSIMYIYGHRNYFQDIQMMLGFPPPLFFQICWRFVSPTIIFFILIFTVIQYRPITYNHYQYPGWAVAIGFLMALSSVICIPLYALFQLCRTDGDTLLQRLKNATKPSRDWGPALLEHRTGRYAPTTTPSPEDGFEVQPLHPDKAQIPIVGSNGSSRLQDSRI
How it was run: (§1)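 Rat GlyT1-expressing C6 cells grown in D-MEM/10% FCS, 37 °C, 5% CO2, plated 2 days ahead. Cells washed, then preincubated 30 min with compound in HEPES buffer pH 7.4 (NaCl, KCl, MgCl2, CaCl2, glucose, L-alanine). Uptake started with [3H]glycine, 10 min at 37 °C. Nonspecific uptake defined with 3 mmol/L sarcosine. Cells washed with ice-cold PBS, lysed in 0.1 mol/L NaOH, scintillation counted; mean ± SEM of three independent experiments.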

[2] = target: T2, Sodium- and chloride-dependent glycine transporter 1 (Rattus norvegicus) (UniProt P28572); assay: Displacement of [3H]glycine from rat GlyT1 expressed in rat C6 cells at 10 uM after 30 mins by scintillation counting; type: cell-based; how it was run: as §1
T2 sequence (whole entry): T1 sequence (P28572 whole entry)

Rattus norvegicus = organism: Rattus norvegicus; assay: Selectivity ratio of IC50 for rat GlyT2 to IC50 for rat GlyT1
[3] = Aqueous solubility of the compound at pH 6.8; type: physicochemical
How it was run: (§2)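 Compound suspension held at 25 °C for 20 h; precipitate removed by filtration and dissolved concentration in filtrate measured by HPLC.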

[4] = Aqueous solubility of the compound at pH 1.2; type: physicochemical; how it was run: as §2
[5] = target: T3, Sodium- and chloride-dependent glycine transporter 2 (Rattus norvegicus, UniProt P58295); assay: Displacement of [3H]glycine from Wistar rat brain GlyT2 after 10 mins by scintillation counting
T3 sequence (P58295 whole entry): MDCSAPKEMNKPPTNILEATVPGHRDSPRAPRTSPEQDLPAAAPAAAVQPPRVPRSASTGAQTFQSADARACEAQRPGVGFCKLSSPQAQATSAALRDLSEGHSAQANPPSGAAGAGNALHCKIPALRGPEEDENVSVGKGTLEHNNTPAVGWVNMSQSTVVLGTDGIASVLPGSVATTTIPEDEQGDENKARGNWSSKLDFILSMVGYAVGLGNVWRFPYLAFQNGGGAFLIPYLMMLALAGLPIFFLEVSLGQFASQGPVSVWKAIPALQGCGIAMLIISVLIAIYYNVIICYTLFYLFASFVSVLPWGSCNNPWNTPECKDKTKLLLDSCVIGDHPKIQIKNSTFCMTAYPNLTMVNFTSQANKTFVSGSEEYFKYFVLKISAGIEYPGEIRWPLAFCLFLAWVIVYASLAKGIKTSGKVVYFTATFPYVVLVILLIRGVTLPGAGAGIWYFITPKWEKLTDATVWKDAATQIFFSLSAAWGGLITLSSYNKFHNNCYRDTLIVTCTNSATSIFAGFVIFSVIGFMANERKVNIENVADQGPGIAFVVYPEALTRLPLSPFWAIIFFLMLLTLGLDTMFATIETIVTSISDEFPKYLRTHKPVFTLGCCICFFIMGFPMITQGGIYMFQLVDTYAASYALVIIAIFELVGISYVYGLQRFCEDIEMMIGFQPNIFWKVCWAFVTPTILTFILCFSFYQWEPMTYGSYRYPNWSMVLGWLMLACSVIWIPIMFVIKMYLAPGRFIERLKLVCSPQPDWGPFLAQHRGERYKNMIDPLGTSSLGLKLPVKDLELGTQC
How it was run: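 Primary brainstem cells from Wistar rat fetuses (E17) were papain-dispersed, plated on poly-L-lysine, and cultured 14–21 days. The assay buffer, pH 7.4, contained 3 mmol/L sarcosine; wells were preincubated 10 min at 37 °C. Compound was added with ~0.3 µM [3H]glycine for 10 min at 37 °C, followed by four ice-cold washes, NaOH lysis and scintillation counting. Specific uptake was defined with 3 mmol/L glycine; mean ± SEM of three independent experiments.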

Mus musculus = assay: Antipsychotic activity in ICR mouse assessed as inhibition of (+)-HA966-induced hyperlocomotion at 10 mg/kg, ip administered 20 mins prior (+)-HA966] challenge measured every 90 mins; type: functional; details: route intraperitoneal
How it was run: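 Mice, 16 per group, pretreated with reserpine 10 mg/kg ip 19 h and α-methyl-para-tyrosine methyl ester 250 mg/kg ip 30 min before bilateral intracerebroventricular (+)-HA966 80 µg/mouse; ACSF+vehicle controls. Locomotor activity integrated over 90 min immediately after (+)-HA966. Percent inhibition = 100 × [(HA966+vehicle − ACSF+vehicle) − (HA966+compound − ACSF+vehicle)] / (HA966+vehicle − ACSF+vehicle).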

SMILES | pIC50 [1] | solubility [3] [µM] | solubility [4] [µM] | further results
CCc1nnc(-c2ccc(-c3ccccc3)cc2)n1-c1ccnc2ccccc12 | 5.77 |  |  | 
CCc1nnc(-c2ccc(-c3ccccc3)cc2)n1-c1cccc2c[n+]([O-])ccc12 | < 5.00 |  |  | inhibition [2]: 28%
CCc1nnc(-c2ccc(-c3ccccc3)cc2)n1C(C)c1ccncc1 (stereo unspecified) | < 5.00 |  |  | inhibition [2]: 36%
CCc1nnc(-c2ccc(-c3ccccc3)cc2)n1-c1cccc2cccnc12 | 6.52 | 23 (≈ 8.66 µg/mL) | > 100 | pIC50 [5]: 6.42; Ratio IC50 (Rattus norvegicus): 1.3
CCc1nnc(-c2ccc(-c3ccccc3)cc2)n1Cc1ccncc1 | < 5.00 |  |  | inhibition [2]: 15%
CCc1nnc(-c2ccc(-c3ccccc3)cc2)n1-c1nccc2ccccc12 | 5.85 |  |  | 
CC(C)c1nnc(-c2ccc(-c3ccccc3)cc2)n1-c1ccccc1F |  | < 1 | 5 (≈ 1.79 µg/mL) | inhibition in vivo at 10 mg/kg (Mus musculus): 70%
CCc1nnc(-c2ccc(-c3ccccc3)cc2)n1-c1cncc2ccccc12 | 5.43 |  |  | 

Now from value to compound, other results behind:

pIC50 [1] | solubility [3] [µM] | solubility [4] [µM] | SMILES | further results
5.55 |  |  | CCc1nnc(-c2ccc(-c3ccccc3)cc2)n1-c1cccc2[nH]ncc12 | 
4.66 |  |  | CCc1nnc(-c2ccc(-c3ccccc3)cc2)n1-c1cccc2cc[nH]c12 | 
 | < 1 | 96 (≈ 33 µg/mL) | CCc1nnc(-c2ccc(-c3ccccc3)cc2)n1-c1ccccc1F | Ratio IC50 (Rattus norvegicus): 1
5.25 |  |  | CCc1nnc(-c2ccc(-c3ccccc3)cc2)n1-c1cccc2cn[nH]c12 | 
 | 5 (≈ 1.88 µg/mL) | > 100 | CCc1nnc(-c2ccc(-c3ccccc3)cc2)n1-c1cccc2cnccc12 | 
5.52 |  |  | CCc1nnc(-c2ccc(-c3ccccc3)cc2)n1-c1cccc2ccn(C)c12 | 
< 5.00 |  |  | CCc1nnc(-c2ccc(-c3ccccc3)cc2)n1-c1cccc2c(=O)[nH]ccc12 | inhibition [2]: 16%
6.09 | 9 (≈ 3.39 µg/mL) | > 100 | CCc1nnc(-c2ccc(-c3ccccc3)cc2)n1-c1cccc2ncccc12 | pIC50 [5]: 5.57; Ratio IC50 (Rattus norvegicus): 3.3
5.12 |  |  | CCc1nnc(-c2ccc(-c3ccccc3)cc2)n1-c1cccc2nc[nH]c12 | 
6.10 | 11 (≈ 4.14 µg/mL) | > 100 | CCc1nnc(-c2ccc(-c3ccccc3)cc2)n1-c1cccc2ccncc12 | pIC50 [5]: 5.38; Ratio IC50 (Rattus norvegicus): 5.3
< 5.00 |  |  | CCc1nnc(-c2ccc(-c3ccccc3)cc2)n1-c1cccc2c1CCNC2 | inhibition [2]: 25%
